Screening results deposited in PubChem by several laboratories.
Shown is part of a subset that was picked to be rich in hits.
PolyA inhibitor: polyadenylation inhibitors in yeast reporter cells, primary screen, luminescence, S. cerevisiae; S. cerevisiae SKY197-pL101 polyadenylation reporter, beta-gal luminescence; efflux-impaired pdr1/pdr3 knockout yeast; score 100 = 6 SD above DMSO; activity score, % at 12 µM; 300,000 compounds, 0.02% hits;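 active = lowest replicate activity score at least 50, where 100 means six control SD above control mean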;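 also: yeast exposed to compound for 9 h at 30 °C; higher score means more reporter readthrough which indicates perturbed polyadenylation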
L major viab: Leishmania major promastigote growth inhibition, primary screen; Leishmania major promastigotes, resazurin fluorescence viability; inhibition, % at 10 µM; 200,000 compounds, 9% hits; AID 1063, 2008; in the data active = inhibition above about 50%;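 also: promastigotes grown with compound for 44 hours at 28 °C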
T cruzi repl: inhibitors of intracellular T. cruzi growth, primary screen, luminescence, NIH3T3 host cells | T. cruzi beta-gal in NIH3T3, 90 h | inhibition, % (test concentration not listed) | 300,000 compounds, 1.4% hits | AID 1885, 2009;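 active = mean inhibition across valid replicates above about 55%, limit read from the data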;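 also: signal also drops with host cell toxicity which is not excluded here; higher percent means less beta-gal luminescence so fewer parasites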
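Assay system: NIH/3T3 host cells with β-galactosidase reporter T. cruzi; input: 5,000 host fibroblasts per well; compound: single 50 nL compound addition per well in DMSO; timing: ≥90 h infection period, 3 h prior cell attachment; measured by: GalScreen β-gal luminescence, detergent lysis, 60 min; evaluation: percent inhibition of parasite-derived β-gal signal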
NALP3 yeast inh: NALP3 inflammasome inhibitors in reconstituted yeast, primary screen, luminescence, uHTS | Yeast reconstituted NLRP3/ASC/caspase-1, beta-gal luminescence, 24 h | inhibition, % at 10 µM | 330,000 compounds, 0.39% hits;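 active = inhibition of 50% or more; inactive = inhibition below 50%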
NALP1 inh: NALP1 inflammasome inhibitors in reconstituted yeast, colorimetric, S. cerevisiae, triplicate retest; 280,000 compounds, 0.61% hits; S. cerevisiae NALP1/ASC/caspase-1 growth, X-gal OD620, 72 h; inhibition, % at 10 µM; in the data active = inhibition mostly above about 24%, no sharp cut-off; inactive = mostly below about 32%
Calb FLC: C. albicans growth inhibition with fluconazole, primary screen, CaCi-2 strain, Alamar Blue fluorescence; C. albicans CaCi-2 (fluconazole-resistant clinical isolate) + fluconazole, 48 h; growth inhibition, % (concentration not given with the values); 300,000 compounds, 0.57% hits; AID 1979, 2009;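 active = growth inhibition above about 58% in most replicates, limit read from the data, passing the limit was not always enough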;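 also: all wells also contain fluconazole at 8 µg/ml as a sub-toxic cotreatment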
A number is an active result.

CCCCNC(=O)c1ccccc1NC(=O)CN(c1ccccc1)S(=O)(=O)N(C)C was read as PolyA inhibitor inactive, L major viab 65, T cruzi repl inactive, NALP3 yeast inh inactive, NALP1 inh inactive and Calb FLC inactive.
`CCCN(Cc1ccccc1)C(=S)Nc1cccc(C(F)(F)F)c1` gave PolyA inhibitor inactive, L major viab 91, T cruzi repl inactive, NALP3 yeast inh inactive and Calb FLC inactive.
For Cc1nc2c3cc(F)ccc3n(Cc3ccccc3F)c2s1 the results were PolyA inhibitor inactive, L major viab inactive, T cruzi repl inactive, NALP3 yeast inh inactive and Calb FLC inactive.
CC(C)N1CCC(N2CCN(C3CCCC3)CC2CCO)CC1 (configuration not stated) was read as PolyA inhibitor inactive, L major viab inactive, T cruzi repl inactive, NALP3 yeast inh inactive, NALP1 inh inactive and Calb FLC inactive.
`Cc1[nH]c2ccccc2c1C(O)CN1CCN(c2cccc(C(F)(F)F)c2)CC1` (configuration not stated) gave PolyA inhibitor inactive, L major viab 60, T cruzi repl inactive, NALP3 yeast inh inactive, NALP1 inh inactive and Calb FLC inactive.
`CN1CCN(S(=O)(=O)c2ccc(NC(=O)c3csc4ccccc34)cc2)CC1` gave PolyA inhibitor inactive, L major viab 56, T cruzi repl inactive, NALP3 yeast inh inactive, NALP1 inh inactive and Calb FLC inactive.
`Cc1cc(Br)c(Cl)cc1NC(=O)CN1C(=O)C2C3CC(c4ccccc4)C(C3)C2C1=O` (configuration not stated) gave PolyA inhibitor inactive, L major viab 84.0, T cruzi repl 55.7, NALP3 yeast inh inactive, NALP1 inh inactive and Calb FLC inactive.
For CCC(=O)N=c1sc2c(C)cc(C)cc2n1CC(=O)OC the results were PolyA inhibitor inactive, L major viab inactive, T cruzi repl inactive, NALP3 yeast inh inactive, NALP1 inh inactive and Calb FLC inactive.
`COc1ccc(N2C(=O)C(CN3CCN(C)CC3)C2c2ccccc2)cc1` (configuration not stated) gave PolyA inhibitor inactive, L major viab 95.3, T cruzi repl inactive, NALP3 yeast inh inactive, NALP1 inh inactive and Calb FLC inactive.
Screening S=C(Nc1ccccc1Cl)NC1CCN(Cc2ccccc2)CC1 returned PolyA inhibitor inactive, L major viab 95, T cruzi repl inactive, NALP3 yeast inh inactive, NALP1 inh inactive and Calb FLC inactive.
CC(C)SC1=NC(C)(C)C=C(/C=C/c2ccc(Cl)cc2Cl)N1 was read as PolyA inhibitor inactive, L major viab 95, T cruzi repl inactive, NALP3 yeast inh inactive, NALP1 inh inactive and Calb FLC inactive.
For O=C(CCN1CCC(c2ccccc2)C1)c1cccs1 (configuration not stated) the results were PolyA inhibitor inactive, L major viab 71.5, T cruzi repl inactive, NALP3 yeast inh inactive, NALP1 inh inactive and Calb FLC inactive.
`Cc1c(F)cccc1NC(=O)CCCCCC1NC(=O)NC1C` (configuration not stated) gave PolyA inhibitor inactive, L major viab inactive, T cruzi repl inactive, NALP3 yeast inh inactive, NALP1 inh inactive and Calb FLC inactive.
`CCOC(=O)NC(Nc1cc(C)ccn1)(C(F)(F)F)C(F)(F)F` gave PolyA inhibitor inactive, L major viab inactive, T cruzi repl inactive, NALP3 yeast inh inactive, NALP1 inh inactive and Calb FLC inactive.
For CC(=O)N1CCc2ccc(S(=O)(=O)N3CCN(C)CC3)cc21 the results were PolyA inhibitor inactive, L major viab 53, T cruzi repl inactive, NALP3 yeast inh inactive, NALP1 inh inactive and Calb FLC inactive.
For CCC1(C(=O)OC)NC(c2ccco2)C2C(=O)N(c3ccc(C)cc3)C(=O)C21 (configuration not stated) the results were PolyA inhibitor inactive, L major viab inactive, T cruzi repl inactive, NALP3 yeast inh inactive, NALP1 inh inactive and Calb FLC inactive.
`CCOc1ccccc1OCC(=O)OCC(=O)c1c(C)[nH]c2ccccc12` gave PolyA inhibitor inconclusive, T cruzi repl inactive, NALP3 yeast inh inactive and Calb FLC inactive.
C=CCn1c(SC)nc2sc3c(c2c1=O)CCc1ccccc1-3 was read as PolyA inhibitor inactive, L major viab 54.4, T cruzi repl inactive, NALP3 yeast inh inactive, NALP1 inh inactive and Calb FLC inactive.
Screening O=C1/C(=C\c2cccnc2)CCc2ccccc21 returned PolyA inhibitor inactive, L major viab 100.3, T cruzi repl inactive, NALP3 yeast inh inactive, NALP1 inh inactive and Calb FLC inactive.
CCC(O)CC(C(=O)NNc1ccccc1)C(=O)NNc1ccccc1 (configuration not stated) was read as PolyA inhibitor inactive, L major viab 72, T cruzi repl inactive, NALP3 yeast inh inactive, NALP1 inh inactive and Calb FLC 100.
For CN(C)S(=O)(=O)c1ccc(N2CCCC2)c(C(=O)Nc2nccs2)c1 the results were NALP3 yeast inh inactive.
O=C(N1CCCCCC1)N1CCN(S(=O)(=O)c2cccc([N+](=O)[O-])c2)CC1 was read as PolyA inhibitor inactive, T cruzi repl inactive, NALP3 yeast inh inactive, NALP1 inh inactive and Calb FLC inactive.
CCNC(=O)c1cc2c(=O)n3cccc(C)c3nc2n(Cc2ccc(C)cc2)c1=N was read as PolyA inhibitor inactive, L major viab inactive, T cruzi repl inactive, NALP3 yeast inh inactive, NALP1 inh inactive and Calb FLC inactive.
Screening Cc1ccc(COc2ccccc2C(=S)N2CCCC2)cc1 returned PolyA inhibitor inactive, L major viab 76, T cruzi repl inactive, NALP3 yeast inh inactive, NALP1 inh inactive and Calb FLC inactive.
`O=C(NC(=S)N1CCN(c2ccccn2)CC1)c1ccco1` gave PolyA inhibitor inactive, L major viab inactive, T cruzi repl inactive, NALP3 yeast inh inactive, NALP1 inh inactive and Calb FLC inactive.
Cc1cc(Cl)ccc1OCCCC(=O)N1CCN(C)CC1 was read as PolyA inhibitor inactive, L major viab inactive, T cruzi repl inactive, NALP3 yeast inh inactive, NALP1 inh inactive and Calb FLC inactive.
`COc1ccc(CCN(C)C2CCCN(S(=O)(=O)c3ccc(C)cc3)C2)cc1OC` (configuration not stated) gave PolyA inhibitor inactive, T cruzi repl inactive, NALP3 yeast inh inactive, NALP1 inh inactive and Calb FLC inactive.
For O=C(CCN1CCCC1Cc1ccccc1)c1ccc2c(c1)OCCO2 (configuration not stated) the results were PolyA inhibitor inactive, L major viab 100.5, T cruzi repl inactive, NALP3 yeast inh inactive, NALP1 inh inactive and Calb FLC inactive.
`C/C(=N\N=C(/N)SC1CC(=O)N(c2ccccc2)C1=O)c1cccs1` (configuration not stated) gave PolyA inhibitor inactive, L major viab inactive, T cruzi repl inactive, NALP3 yeast inh inactive, NALP1 inh inactive and Calb FLC inactive.
`CC1CCN(CCn2c(=S)[nH]c3ccccc3c2=O)CC1` gave PolyA inhibitor inactive, T cruzi repl inactive, NALP3 yeast inh inactive, NALP1 inh inactive and Calb FLC inactive.
